Assay results: ChEMBL document CHEMBL1165901, “Synthesis and biological evaluation of dialkylaminoalkylamino benzo[c][1,7] and [1,8]phenanthrolines as antiproliferative agents” (Eur J Med Chem, 2010)
Active and inactive are the calls of the source. The rule behind the calls is not given here.

Experiments:
Calf thymus DNA [1] = assay: Binding affinity to calf thymus DNA assessed as change in melting temperature; format: nucleic-acid assay; conditions: Bos taurus
Procedure, shortened: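 CT-DNA ([…] as printed) in 1 mL BPE buffer pH 7.1 (6 mM Na2HPO4, 2 mM NaH2PO4, 1 mM EDTA), alone or with drug at base pair/drug ratio 1. A260 recorded every min, 20–100 °C at 1 °C/min, Peltier-controlled. Tm taken as midpoint of hyperchromic double- to single-strand transition; ΔTm relative to DNA alone.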

[2] = molecular target: DNA topoisomerase 2-alpha (Homo sapiens) (UniProt P11388); assay: Inhibition of human recombinant topoisomerase 2-mediated relaxation of supercoiled […] by agarose gel electrophoresis
Chain of DNA topoisomerase 2-alpha (Homo sapiens) (P11388 whole entry): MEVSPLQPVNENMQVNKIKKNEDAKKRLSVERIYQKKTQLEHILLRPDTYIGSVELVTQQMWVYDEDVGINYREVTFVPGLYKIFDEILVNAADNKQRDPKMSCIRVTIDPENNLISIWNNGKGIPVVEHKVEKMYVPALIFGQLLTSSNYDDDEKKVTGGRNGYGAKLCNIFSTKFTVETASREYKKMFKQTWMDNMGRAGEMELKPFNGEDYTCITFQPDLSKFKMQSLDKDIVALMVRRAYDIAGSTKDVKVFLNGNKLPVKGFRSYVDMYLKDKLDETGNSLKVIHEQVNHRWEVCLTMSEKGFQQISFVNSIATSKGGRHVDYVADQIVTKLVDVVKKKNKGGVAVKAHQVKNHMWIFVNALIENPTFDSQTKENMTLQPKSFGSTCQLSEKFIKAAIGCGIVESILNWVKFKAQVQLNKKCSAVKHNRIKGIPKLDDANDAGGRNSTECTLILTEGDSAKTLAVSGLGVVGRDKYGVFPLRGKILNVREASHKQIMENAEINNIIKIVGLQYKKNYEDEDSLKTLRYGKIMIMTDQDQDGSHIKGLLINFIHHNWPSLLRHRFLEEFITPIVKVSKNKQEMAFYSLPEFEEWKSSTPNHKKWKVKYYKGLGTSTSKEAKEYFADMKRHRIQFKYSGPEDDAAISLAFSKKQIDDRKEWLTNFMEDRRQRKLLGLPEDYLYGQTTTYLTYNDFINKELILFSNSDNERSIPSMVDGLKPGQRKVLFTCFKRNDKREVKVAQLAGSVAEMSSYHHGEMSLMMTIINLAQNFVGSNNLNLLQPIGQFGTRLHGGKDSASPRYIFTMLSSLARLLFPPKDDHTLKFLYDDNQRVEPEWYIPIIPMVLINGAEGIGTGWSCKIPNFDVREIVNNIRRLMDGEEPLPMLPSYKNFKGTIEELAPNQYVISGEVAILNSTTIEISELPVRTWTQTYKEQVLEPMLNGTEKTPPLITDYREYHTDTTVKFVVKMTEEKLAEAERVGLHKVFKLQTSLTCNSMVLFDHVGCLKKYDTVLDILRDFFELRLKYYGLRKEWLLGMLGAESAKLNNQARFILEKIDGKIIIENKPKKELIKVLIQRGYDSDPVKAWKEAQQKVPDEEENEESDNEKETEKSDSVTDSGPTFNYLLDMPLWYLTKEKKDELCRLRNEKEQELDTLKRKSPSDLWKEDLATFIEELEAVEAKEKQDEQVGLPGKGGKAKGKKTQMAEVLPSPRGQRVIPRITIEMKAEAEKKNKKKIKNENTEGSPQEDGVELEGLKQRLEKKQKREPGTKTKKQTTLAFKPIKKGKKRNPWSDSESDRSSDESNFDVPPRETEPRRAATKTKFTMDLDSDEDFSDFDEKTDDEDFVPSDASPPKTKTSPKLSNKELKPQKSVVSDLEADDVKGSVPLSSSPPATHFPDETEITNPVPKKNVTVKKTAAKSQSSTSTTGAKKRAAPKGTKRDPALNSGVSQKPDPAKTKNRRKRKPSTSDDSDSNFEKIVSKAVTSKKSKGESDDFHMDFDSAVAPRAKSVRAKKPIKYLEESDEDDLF
Procedure, shortened: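 Supercoiled pUC19 (350 ng) preincubated with compound at […], or etoposide at 20 or 50, before adding 10 units human topoisomerase II; 37 °C for 45 min in cleavage buffer. Stopped with SDS 0.25% plus proteinase K, 30 min at 50 °C. Run on 1% agarose containing ethidium bromide, 2 h at 120 V in TBE.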

[3] = molecular target: T1, DNA topoisomerase 1 (Homo sapiens) (UniProt P11387); assay: Inhibition of human recombinant topoisomerase 1-mediated relaxation of supercoiled pUC19 at 1 to 5 uM by agarose gel electrophoresis
T1 sequence (whole entry): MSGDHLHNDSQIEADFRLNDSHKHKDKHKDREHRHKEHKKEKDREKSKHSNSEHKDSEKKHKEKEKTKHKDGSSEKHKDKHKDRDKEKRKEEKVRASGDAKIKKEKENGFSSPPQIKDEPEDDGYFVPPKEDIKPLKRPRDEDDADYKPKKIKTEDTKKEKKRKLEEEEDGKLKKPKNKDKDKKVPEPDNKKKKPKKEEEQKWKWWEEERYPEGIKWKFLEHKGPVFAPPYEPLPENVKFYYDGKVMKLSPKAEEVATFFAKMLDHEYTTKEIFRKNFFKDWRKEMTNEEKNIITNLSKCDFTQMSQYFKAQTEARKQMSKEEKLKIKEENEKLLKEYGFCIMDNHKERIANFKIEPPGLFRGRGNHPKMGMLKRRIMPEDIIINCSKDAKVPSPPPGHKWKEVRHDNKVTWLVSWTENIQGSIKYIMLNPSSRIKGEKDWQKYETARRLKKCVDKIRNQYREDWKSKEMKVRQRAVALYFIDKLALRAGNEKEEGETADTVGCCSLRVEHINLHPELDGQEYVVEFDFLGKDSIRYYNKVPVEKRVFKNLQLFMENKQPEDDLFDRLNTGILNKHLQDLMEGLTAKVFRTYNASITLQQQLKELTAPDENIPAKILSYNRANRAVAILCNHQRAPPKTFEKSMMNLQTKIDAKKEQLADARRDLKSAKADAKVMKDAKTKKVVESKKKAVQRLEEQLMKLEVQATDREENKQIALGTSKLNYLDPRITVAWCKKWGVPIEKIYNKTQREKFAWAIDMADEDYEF

Calf thymus DNA [4] = assay: Binding affinity to calf thymus DNA assessed as decrease in absorbance at 20 uM by UV-visible spectrophotometry; format: nucleic-acid assay; conditions: Bos taurus
Procedure, shortened: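 Compound at […], with or without CT-DNA at […], in 1 mL BPE buffer pH 7.1 in a 10 mm quartz cuvette. Spectra scanned 230–500 nm against a blank holding the same DNA concentration in the same buffer. Drug/DNA ratio 1; DMSO stocks diluted into buffer.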

[5] = molecular target: T1, DNA topoisomerase 1 (Homo sapiens); assay: Inhibition of human recombinant topoisomerase 1-mediated relaxation of supercoiled pUC19 by agarose gel electrophoresis
L1210 = assay: Cytotoxicity against mouse L1210 cells; format: functional, cell-based
Procedure, shortened: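 Mouse leukemia L1210 cells grown in RPMI 1640 with 10% FCS, 2 mM glutamine, penicillin/streptomycin and 10 mM HEPES pH 7.4. Exposed 48 h to nine graded drug concentrations in triplicate. Read by microculture tetrazolium assay. IC50 is the concentration that halves absorbance relative to untreated cells; mean of 3.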

Calf thymus DNA [6] = assay: Binding affinity to calf thymus DNA assessed as circular dichroism at 50 uM by J810 Jasco spectrophotometer; format: nucleic-acid assay; conditions: Bos taurus
Procedure, shortened: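 CT-DNA deproteinized with SDS and dialyzed against 1 mM sodium cacodylate pH 7.0. Drug at […], with or without […] base pairs CT-DNA, in 1 mL 1 mM sodium cacodylate pH 7.0. CD spectra recorded 500–230 nm at 0.1 nm resolution.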

Calf thymus DNA [7] = assay: Binding affinity to calf thymus DNA assessed as decrease in fluorescence intensity at 20 uM by fluorescence spectrophotometry; format: nucleic-acid assay; conditions: Bos taurus
Procedure, shortened: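 Fluorescent compound at […] in 1 mL BPE buffer pH 7.1, with or without […] CT-DNA, in a 10 mm quartz cuvette. Excitation at 268, 275 or 285 nm depending on compound; emission spectra scanned.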

SMILES | ΔTm (Calf thymus DNA [1]) [°C] | Activity [2] | Activity [3] | Activity (Calf thymus DNA [4]) | Activity [5] | Activity (Calf thymus DNA [6]) | Activity (Calf thymus DNA [7]) | inhibition [3] | IC50 (L1210) [nM]
CCN(CC)CCCNc1nccc2c1ccc1c3cc(OC)c(OC)cc3cnc21 | – | Active | – | – | – | – | – | – | 3700
CCN(CC)CCCNc1ccc2c(ccc3c4cc5c(cc4cnc23)OCO5)n1 | 11 | Active | – | Active | – | Active | Active | – | 830
CCN(CC)CCNc1nccc2c1ccc1c3cc(OC)c(OC)cc3cnc21 | 9 | Active | – | Active | – | – | – | – | 1770
CCN(CC)CCNc1ccc2c(ccc3c4cc(OC)c(OC)cc4cnc23)n1 | 5 | Active | – | Active | – | – | Active | – | 960
COc1cc2cnc3c4ccnc(Cl)c4ccc3c2cc1OC | – | – | – | – | – | – | – | – | 4300
COc1cc2cnc3c4cccnc4ccc3c2cc1OC | – | – | – | – | – | – | – | – | 7100
c1cc2c(ccc3c4cc5c(cc4cnc23)OCO5)cn1 | – | – | – | – | – | – | – | – | 4400
COc1cc2cnc3c4ccncc4ccc3c2cc1OC | – | – | – | – | – | – | – | – | 6600
COc1cc2cnc3c4ccc(NCCCN(C)C)nc4ccc3c2cc1OC | 0 | Active | – | Active | – | – | Active | – | 2850
COc1cc2cnc3c4ccc(NCCN(C)C)nc4ccc3c2cc1OC | 12 | Active | – | Active | Active | – | Active | inactive | 1730
COc1cc2c(ccc3c4cc(OC)c(OC)cc4c[n+](C)c23)cc1O [FAGARONINE] | – | – | – | – | – | – | – | – | 6600
c1cnc2ccc3c4cc5c(cc4cnc3c2c1)OCO5 | – | – | – | – | – | – | – | – | 8800
CCN(CC)CCCNc1ccc2c(ccc3c4cc(OC)c(OC)cc4cnc23)n1 | – | Active | – | Active | – | – | Active | – | 1260

The next lines start with results.

ΔTm (Calf thymus DNA [1]) [°C] | Activity [2] | Activity [3] | Activity (Calf thymus DNA [4]) | Activity [5] | Activity (Calf thymus DNA [6]) | Activity (Calf thymus DNA [7]) | inhibition [3] | SMILES | IC50 (L1210) [nM]
7 | Active | inactive | Active | Active | – | – | – | CN(C)CCNc1nccc2c1ccc1c3cc4c(cc3cnc21)OCO4 | –
4 | Active | inactive | Active | Active | – | Active | – | CN(C)CCNc1ccc2c(ccc3c4cc5c(cc4cnc23)OCO5)n1 | 320
– | Active | – | Active | – | – | – | – | COc1cc2cnc3c4ccnc(NCCCN(C)C)c4ccc3c2cc1OC | 1800
14 | Active | inactive | Active | Active | Active | – | – | CN(C)CCCNc1nccc2c1ccc1c3cc4c(cc3cnc21)OCO4 | 290
– | Active | – | Active | – | Active | Active | – | CN(C)CCCNc1ccc2c(ccc3c4cc5c(cc4cnc23)OCO5)n1 | 510
9 | Active | – | Active | – | – | – | – | COc1cc2cnc3c4ccnc(NCCN(C)C)c4ccc3c2cc1OC | 3510
5 | Active | inactive | Active | Active | – | Active | – | CCN(CC)CCNc1ccc2c(ccc3c4cc5c(cc4cnc23)OCO5)n1 | 1740
